Pemphigus Ab inh – blocks pemphigus antibody binding to human desmoglein-3. P32926. DSG3-coupled beads, scFv-anti-DSG3-GFP binding, flow cytometry; active compounds read low. binding (percent of control), % at 10 µM. 0.48% of 310,000 active. AID 588358;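 active means binding more than 3 SD below its plate's average and above zero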;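 further: hits lower antibody fragment binding to DSG3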
GPR7 antagonist – human neuropeptides B/W receptor 1 antagonism; 1.1% of 290,000 active; GPR7-expressing cells, fluorescence antagonist assay; inhibition, % at 4.4 µM; P48145; AID 1861; in the data active means inhibition above about 16%, passing the limit was not always enough;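 further: cells stimulated with the agonist NPW; 0% = agonist with vehicle and 100% = vehicle without agonist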
Target sequence (P48145 whole entry, looked up): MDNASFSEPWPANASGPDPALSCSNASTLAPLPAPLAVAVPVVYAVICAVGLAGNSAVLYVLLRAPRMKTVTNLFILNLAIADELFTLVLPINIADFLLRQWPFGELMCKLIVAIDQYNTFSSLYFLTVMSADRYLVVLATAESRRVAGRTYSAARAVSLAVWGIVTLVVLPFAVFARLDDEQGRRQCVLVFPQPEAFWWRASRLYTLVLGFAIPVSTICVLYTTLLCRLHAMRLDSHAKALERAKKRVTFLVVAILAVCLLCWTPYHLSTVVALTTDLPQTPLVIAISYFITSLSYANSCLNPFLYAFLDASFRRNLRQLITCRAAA
CHT allo act – human CHT allosteric activation | Q9GZV3 | CHT-expressing cells, membrane potential dye, choline EC20; active compounds read high; LV-AA mutant CHT in HEK293 cells | B-score at 10 µM | 0.49% of 310,000 active | AID 488977;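 active means initial fluorescence not abnormally high and integrated response B-score, plate-corrected, over 3 SD above library mean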
CHT inh – human CHT choline transport inhibition | Q9GZV3 | CHT-expressing cells, membrane potential dye, choline response; active compounds read low | B-score at 10 µM | 0.86% of 310,000 active | AID 488975;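 active means B-score over 3 SD under the library average, and starting fluorescence ratio not unusually high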;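 further: choline stimulus applied at its EC90 after an EC20 pre-addition; B-score computed on integrated fluorescence ratio after choline addition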
T cell HTS – modulates CD8 T cell binding to vesicles | 2C CD8+ T cell-vesicle binding, flow cytometry; active compounds read low | response (vesicle binding), % at 7 µM | 0.068% of 330,000 active | AID 2052;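 active means response, share of CD8 T cells binding vesicles, and their 90th percentile fluorescence all below set limits, cut at about 80% in these data, passing the limit was not always enough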;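 further: values below 100% mean blocked vesicle binding to the CD8+ T cells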
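Read-out – percent CD8+ FL2 mean versus row control · System – murine 2C transgenic CD8+ T lymphocytes · Times – 1.5 h cell–vesicle binding at 37 °C, then 20 min icy labelling · Control set – naked vesicles low, QL9 vesicles with vehicle high · Detection – cytometric PE anti-B7-1 and Alexa647 anti-CD8 signals after 1% paraformaldehyde fixation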
pCIP destab – lowers stability of the mouse p/CIP coactivator protein; 0.01% of 290,000 active; AID 1984; F442A p/CIP-EGFP cells, EGFP fluorescence, 16 h; decrease of EGFP signal, % at 10 µM; Q05BA5;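 active means EGFP signal decrease of at least 30% at 10 µM or well 3 SD below plate mean, unless failing retest; inactive means the rest, including hits failing retest or dose response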
CHT inh conf – human CHT inhibition, confirmatory screen; CHT activity remaining % of control (active compounds read low), % at 10 µM; shares compounds with CHT inh; 70% of 2,400 active; CHT-expressing cells, choline membrane potential dye; LV-to-AA substituted CHT, HEK293 cells;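 active means choline transporter activity left, mean of duplicates at 10 µM, below buffer-only control mean minus 3 SD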;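 further: depolarization triggered by choline at its EC90 following an EC20 pre-addition; 0% = hemicholinium-3 full block and 100% = buffer-only control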
HEK293 MPD ctr – counter-screen for CHT inhibitors: effect in parental HEK293 cells. shares compounds with CHT inh. membrane potential dye, choline response; active = decrease or increase beyond buffer ±3SD. membrane potential ratio readout (active if shifted either direction beyond buffer ±3SD; no single direction) at 10 µM. 4% of 2,400 active;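 further: parental cells lack the transporter so any hit is non-specific; ratio is peak minus trough fluorescence over baseline after EC90 choline challenge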
* = called active by the depositor; i = inactive; ? = inconclusive; . = not tested or not shown. The list is not random: actives were taken first. Their share in the collection is about 2.3%.

SMILES	Pemphigus Ab inh	GPR7 antagonist	CHT allo act	CHT inh	T cell HTS	pCIP destab	CHT inh conf	HEK293 MPD ctr
CCCCn1c(N)c(N(CC)C(=O)c2cccs2)c(=O)[nH]c1=O	94.8	.	.	.	599.7	.	.	.
CCc1cccc(OCC(=O)Nc2ccccc2N2CCCC2)c1	106.5	.	i	i	222.2	.	.	.
Cc1nonc1NC(=O)CSc1ccc(-c2ccccc2)nn1	101.2	-2.4	i	-7.98*	306.5	-3.3	23.3%*	i
C#CCOCCOCCOCCNc1nc(N2CCN(C(=O)[C@H](CCCCN)n3cc(C(N)CO)nn3)CC2)nc(N2CCN(C(=O)[C@H](CCC(=O)O)n3cc(C(N)CC(C)C)nn3)CC2)n1 (some centres undefined)	.	.	.	.	.	-2.1	.	.
C=CCn1c(=O)[nH]c(=O)c2c(N)c(C(=O)c3ccc(OC)cc3)sc21	103.5	.	.	.	.	.	.	.
CC(=O)NC(Cc1cccc(F)c1)C(=O)NC1CCN(C(=O)c2cccc(C)c2)CC1 (centres undefined)	101.1	-3.1	i	-7.81*	396.8	-1.8	i	i
FC(F)Oc1ccc(-n2cc(-c3ccc(Cl)cc3)[n+]3c2CCCCC3)cc1	109.3	2.0	i	i	179.0	-15.9	.	.
COc1cccc(/C=C/c2ccc3cccc(O)c3n2)c1OC	97.0	2.2	i	i	822.1	4.4	.	.
COc1ccc(-n2c(=S)[nH]c3cc(C(=O)NCCCN4CCOCC4)ccc3c2=O)cc1	106.7	-3.1	i	-5.24*	341.3	6.5	47.2%*	i
Cc1cccc(OCCOC(=O)c2c(-c3ccccc3)noc2C)c1	117.2	-12.9	i	-5.42*	298.1	5.5	i	i
CCCCCc1ccc(OCCC[n+]2ccccc2)c(CCCCC)c1	130.9	5.5	i	-15.4*	313.8	-13.6	-5.5%*	i
CCCSc1nnc(N2C(=O)C(O)=C(C(=O)c3ccco3)C2c2ccccc2F)s1 (centres undefined)	141.7	7.2	i	i	222.3	-2.2	.	.
COCCCN(Cc1cc(OC)c(OC)c(OC)c1)C(=S)Nc1cccc(SC)c1	104.3	.	.	.	.	.	.	.
O=C(OCc1nc2ccsc2c(=O)[nH]1)c1ccc(Cl)s1	95.1	.	i	-11.4*	295.4	.	5.9%*	i
O=C(NC1CCCCCCC1)NC1CCCCC1	114.4	4.2	i	-5.67*	397.6	3.5	i	i
O=C(COc1ccccc1/C=C1\SC(=O)NC1=O)Nc1ccc(F)cc1	82.1	3.4	i	-6.91*	i	-3.3	i	i
Cc1csc(NC(=O)CCN2C(=O)c3ccccc3S2(=O)=O)n1	93.9	-11.0	i	-5.93*	48.6	3.0	69.3%*	i
Cc1ccc(C(=O)NNC(=S)NC(=O)COc2ccccc2)cc1	124.6	-10.4	i	-6.08*	229.5	-3.1	i	i
COc1cccc(C(=O)NNC(=O)c2ccc3ccccc3c2O)c1	.	.	i	i	519.8	.	.	.
O=C(Nc1cccnc1Cl)C1CCCN(c2ncnc3c2nc2n3CCCCC2)C1 (centres undefined)	?	-7.6	i	i	140.0	0.3	.	.
CCOC(=O)C1(Cc2ccc(OC)cc2)CCN(C(=O)c2cncs2)CC1	79.3	-11.4	i	-7.06*	508.4	2.5	i	i
COc1cccc(NC(=O)CSc2nnc(CNC(=O)c3ccccc3F)o2)c1	104.7	-4.1	i	i	252.5	-2.4	.	.
O=C(Nc1cnn(Cc2ccc(Cl)cc2)c1)c1ccc([N+](=O)[O-])cc1	.	5.5	i	i	155.6	1.9	.	.
COc1ccc(OC(C)C(=O)NCCC2=CCCCC2)cc1 (centres undefined)	105.9	2.3	i	-5.12*	208.7	-3.2	i	i
CC(=O)Oc1ccc(N(C(C)=O)S(=O)(=O)c2cccs2)cc1	103.5	-5.9	i	i	530.9	0.6	.	.
SMILES	Pemphigus Ab inh	GPR7 antagonist	CHT allo act	CHT inh	T cell HTS	pCIP destab	CHT inh conf	HEK293 MPD ctr
O=C(N/N=C/c1ccc(O)c([N+](=O)[O-])c1)C1CC1(c1ccccc1)c1ccccc1 (centres undefined)	100.7	-14.1	i	-9.34*	476.1	-5.2	i	i
O=C(CNC(=O)c1ccc(Cl)cc1Cl)OCC(=O)c1ccc2c(c1)OCCO2	101.6	-0.1	i	-6.67*	300.5	-20.3	66.1%*	i
COc1ccc(C(=O)N[C@H]2CCCCNC2=O)cc1OC1CCN(C(C)C)CC1	107.4	-12.5	i	-9.24*	395.9	-2.9	34.1%*	i
c1ccc(CNc2ncnc3sc4c(c23)CCCC4)nc1	109.0	9.9	i	i	242.6	2.5	.	.
Nc1nc(SCc2ccccn2)c2ncn(C3OC(CO)C(O)C3O)c2n1 (centres undefined)	112.2	.	.	.	.	.	.	.
Cc1ccc(N(C)C(=O)CC(C)S(=O)(=O)c2ccc3c(c2)NC(=O)CO3)cc1 (centres undefined)	.	-2.7	i	-5.73*	192.4	0.1	i	i
O=S(=O)(NCCNc1ncc(C(F)(F)F)cc1Cl)C(F)(F)F	84.1	-6.5	i	-9.61*	396.4	-14.6	42.0%*	i
Fc1cccc(-c2cc3nc4c(c(N5CCC6(CC5)OCCO6)n3n2)CCCC4)c1	102.1	-7.1	i	-7.79*	208.4	8.5	i	i
CC1=C(C(=O)N(C)C)CC(CC(=O)NC2CCCC2)C(=O)N1Cc1ccccc1 (centres undefined)	106.2	.	.	.	.	.	.	.
COc1cc(NC(=O)COc2cc(C)cc3oc(=O)cc(C)c23)cc(OC)c1OC	102.8	.	.	.	.	.	.	.
CC(C)c1cc(O)c(-c2ccccc2)c(=O)n1-c1ccc(Cl)cc1	100.0	-12.5	i	-5.01*	756.6	-6.8	i	i
O=C(NNC(=S)Nc1ccc(Cl)cc1Cl)c1ccc(N2CCOCC2)c([N+](=O)[O-])c1	96.4	-7.3	i	-5.45*	669.1	-2.4	34.8%*	i
CC(C)OC(=O)CN1CCN(C2c3ccccc3-c3ccccc32)CC1	102.5	1.2	i	-5.61*	264.2	7.5	70.4%*	i
COc1cc(/C=C/c2ccc(O)cc2)cc(OC)c1	98.5	-8.6	i	i	319.1	-6.9	.	.
COC(=O)[C@H]1C[C@H](OC(=O)NC2CC2)[C@@]2(O)CN(S(=O)(=O)c3ccc(C)cc3)CC2[C@H]1C(=O)OC (some centres undefined)	104.3	.	.	.	.	.	.	.
COc1ccc(CN=C(Nc2ccccc2)SC2CC(=O)N(C)C2=O)cc1 (centres undefined)	106.4	-5.7	i	-5.55*	648.1	-3.0	i	i
Cc1cc(C)c(NC(=O)c2ccc[n+](Cc3ccc([N+](=O)[O-])cc3)c2)c(C)c1	130.9	-4.8	i	-10.3*	233.3	2.4	10.8%*	i
CCN(CCNC(=O)CN1CCN(Cc2ccc(Cl)cc2)C1=O)c1ccccc1	157.4	0.5	i	-6.17*	186.1	0.1	66.3%*	i

Screening results from PubChem BioAssay.
